Test results taken from ChEMBL document CHEMBL1759894, “Synthesis and SAR investigations of novel 2-arylbenzimidazole derivatives as melanin-concentrating hormone receptor 1 (MCH-R1) antagonists” (Bioorg Med Chem Lett, 2011).

Experiments:
[1] = target: Melanin-concentrating hormone receptor 1 (Homo sapiens, UniProt Q99705); assay: Displacement of Eu-labeled MCH from human MCH-R1 expressed in CHO by time-resolved fluorometric assay
Outline: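 Competitive binding on membranes from CHO cells expressing human MCH-R1, with Eu-labeled MCH as tracer and time-resolved fluorometric read-out. IC50 values are means of at least two measurements.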

[2] = Metabolic stability in rat liver microsomes after 30 mins; assay type: ADME, Microsome; settings: read-out: Stability
[3] = Plasma concentration in rat at 10 mg/kg, po at 3 hrs; assay type: ADME, organism-based; design: dose 10 mg/kg, route oral
Outline: (§1)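 SD rats were given 10 mg/kg orally, and concentrations were measured 3 h after dosing. Values are means of n = 3 rats.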

[4] = Half life in rat at 10 mg/kg, iv and po; assay type: ADME, organism-based; design: dose 10 mg/kg, route oral; settings: in vivo
Outline: (§2)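 Rats received 10 mg/kg by both intravenous and oral routes, n = 3.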

Rattus norvegicus = assay: Volume of distribution at steady state in rat at 10 mg/kg, iv and po; assay type: ADME, organism-based; design: dose 10 mg/kg, route oral; settings: in vivo; outline: as §2
[5] = Clearance in rat at 10 mg/kg, iv; assay type: ADME, organism-based; design: dose 10 mg/kg, route intravenous; settings: in vivo; outline: as §2
[6] = target: Voltage-gated inwardly rectifying potassium channel KCNH2 (Homo sapiens, UniProt Q12809); assay: Inhibition hERG by patch clamp method
Chain of Voltage-gated inwardly rectifying potassium channel KCNH2 (Q12809 whole entry): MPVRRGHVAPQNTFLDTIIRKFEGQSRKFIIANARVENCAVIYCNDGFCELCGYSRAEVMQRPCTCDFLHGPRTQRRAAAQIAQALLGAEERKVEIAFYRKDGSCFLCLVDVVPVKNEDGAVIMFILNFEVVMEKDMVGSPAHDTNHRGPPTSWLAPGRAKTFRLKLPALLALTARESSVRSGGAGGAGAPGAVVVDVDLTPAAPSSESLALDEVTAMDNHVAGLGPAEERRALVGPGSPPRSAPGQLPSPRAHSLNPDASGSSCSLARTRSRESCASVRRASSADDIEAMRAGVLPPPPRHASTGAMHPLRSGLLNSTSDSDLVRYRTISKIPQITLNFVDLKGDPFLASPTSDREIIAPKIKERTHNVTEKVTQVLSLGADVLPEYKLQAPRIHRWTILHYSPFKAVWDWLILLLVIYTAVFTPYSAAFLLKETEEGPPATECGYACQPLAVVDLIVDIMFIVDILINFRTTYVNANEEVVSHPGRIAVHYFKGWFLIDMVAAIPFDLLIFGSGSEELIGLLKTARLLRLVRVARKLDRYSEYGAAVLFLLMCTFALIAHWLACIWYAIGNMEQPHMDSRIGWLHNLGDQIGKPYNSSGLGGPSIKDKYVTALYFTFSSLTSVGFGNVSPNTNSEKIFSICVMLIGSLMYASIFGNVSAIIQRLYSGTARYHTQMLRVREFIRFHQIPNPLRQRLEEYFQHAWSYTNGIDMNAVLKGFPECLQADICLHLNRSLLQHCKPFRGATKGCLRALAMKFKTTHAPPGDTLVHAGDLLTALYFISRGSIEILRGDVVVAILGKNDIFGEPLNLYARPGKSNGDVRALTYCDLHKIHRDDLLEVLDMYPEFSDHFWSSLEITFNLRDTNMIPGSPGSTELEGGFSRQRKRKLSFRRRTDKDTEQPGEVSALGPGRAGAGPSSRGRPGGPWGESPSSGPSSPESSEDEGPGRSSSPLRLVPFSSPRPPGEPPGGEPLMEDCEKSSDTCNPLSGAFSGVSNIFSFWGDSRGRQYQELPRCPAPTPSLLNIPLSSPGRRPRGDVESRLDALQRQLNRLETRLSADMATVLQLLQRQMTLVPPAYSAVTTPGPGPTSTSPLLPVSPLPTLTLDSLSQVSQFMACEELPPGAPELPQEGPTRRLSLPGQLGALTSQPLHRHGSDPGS

[7] = Oral bioavailability in rat at 10 mg/kg; assay type: ADME, organism-based; settings: in vivo; outline: as §2
[8] = Metabolic stability in human liver microsomes after 30 mins; assay type: ADME, Microsome; settings: read-out: Stability
[9] = Drug level in rat brain at 10 mg/kg, po at 3 hrs; assay type: ADME, organism-based; design: dose 10 mg/kg, route oral; settings: read-out: Drug uptake; outline: as §1

Chain of Melanin-concentrating hormone receptor 1 (Q99705 whole entry): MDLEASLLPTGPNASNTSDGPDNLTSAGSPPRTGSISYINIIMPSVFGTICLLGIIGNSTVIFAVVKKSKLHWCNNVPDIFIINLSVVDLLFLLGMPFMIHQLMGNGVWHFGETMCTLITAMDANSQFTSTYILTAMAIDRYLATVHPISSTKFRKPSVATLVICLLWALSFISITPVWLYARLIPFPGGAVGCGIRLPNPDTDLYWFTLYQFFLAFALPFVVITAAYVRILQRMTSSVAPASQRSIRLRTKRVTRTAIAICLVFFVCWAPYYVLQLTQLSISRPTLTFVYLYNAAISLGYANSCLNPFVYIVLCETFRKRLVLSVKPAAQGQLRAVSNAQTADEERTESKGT

Compound `CC(=O)Nc1cccc(C2CCN(CCCn3c(-c4ccc(C(C)C)cc4)nc4ccccc43)CC2)c1` has an IC50 [1] of 60 nM.

`CC(=O)Nc1cccc(C2CCN(CCCn3c(-c4ccccc4C(F)(F)F)nc4ccccc43)CC2)c1` gave an IC50 [1] of 50 nM.

In the case of `CC(=O)Nc1cccc(C2CCN(CCCn3c(-c4ccc(Cl)cc4)nc4ccccc43)CC2)c1`, the remaining at 0.5 h [2] is reported as 98%, the concentration at 3 h [3] is reported as 420 ng/mL and the half-life [4] is reported as 4.3 h. The Vdss (Rattus norvegicus) was 6 L/kg, the clearance [5] was 28.3 mL/min/kg and the IC50 [6] was 3 nM. For the same compound, the bioavailability [7] was 99%, the remaining at 0.5 h [8] was 97% and the concentration at 3 h [9] was 160 ng/g.

With `Cc1ccc(C(=O)Nc2cccc(C3CCN(CCCn4c(-c5ccc(Cl)cc5)nc5ccccc54)CC3)c2)cc1` the IC50 [1] was 300 nM.

`CCc1ccc(-c2nc3ccccc3n2CCCN2CCC(c3cccc(NC(C)=O)c3)CC2)cc1` gave an IC50 [1] of 32 nM.

For `CC(=O)Nc1ccc(C2CCN(CCCn3c(-c4ccc(Cl)cc4)nc4ccccc43)CC2)cc1`, the IC50 [1] was 5380 nM.

With `CC(=O)Nc1ccccc1C1CCN(CCCn2c(-c3ccc(Cl)cc3)nc3ccccc32)CC1` the IC50 [1] was > 6000 nM.

Work on `CC(=O)Nc1cccc(C2CCN(CCCn3c(-c4cccc(C(F)(F)F)c4)nc4ccccc43)CC2)c1` yielded an IC50 [1] of 30 nM.

`CC(=O)Nc1cccc(C2CCN(CCn3c(-c4ccccc4)nc4ccccc43)CC2)c1` showed an IC50 [1] of 10000 nM.
